Measured values as given in ChEMBL document CHEMBL1125483, “Novel inhibitors of prolyl 4-hydroxylase. 3. Inhibition by the substrate analogue N-oxaloglycine and its derivatives” (J Med Chem, 1992).

Experiments:
[1] = target: Prolyl 4-hydroxylase subunit alpha-1 (Rattus norvegicus) (UniProt P54001); experiment: Compound was evaluated for the inhibition of prolyl 4-hydroxylase at 100 ug/mL
[2] = target: T1, Prolyl 4-hydroxylase subunit alpha-1 (Rattus norvegicus, UniProt P54001); experiment: (§1) Compound was evaluated for the inhibition of prolyl 4-hydroxylase
How it was run: (§2)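 Prolyl 4-hydroxylase activity was measured with an indirect assay that follows the conversion of labelled 2-ketoglutarate cosubstrate into labelled succinate. Each point was run in duplicate. IC50 was obtained by interpolation from six-point dose-response curves.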

[3] = target: Prolyl 4-hydroxylase subunit alpha-1 (Rattus norvegicus) (UniProt P54001); experiment: Compound was evaluated for the inhibition of prolyl 4-hydroxylase at 50 ug/mL
[4] = target: T1, Prolyl 4-hydroxylase subunit alpha-1; experiment: Inhibitory activity against prolyl 4-hydroxylase
How it was run: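 Indirect radiometric assay: conversion of labelled cofactor 2-ketoglutarate into labelled succinate measured. Each point in duplicate; IC50 interpolated from six-point dose-response curves.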

[5] = target: T1, Prolyl 4-hydroxylase subunit alpha-1; experiment: Compound was evaluated for the inhibition of prolyl 4-hydroxylase
[6] = target: Prolyl 4-hydroxylase subunit alpha-1 (Rattus norvegicus) (UniProt P54001); experiment: Compound was evaluated for the inhibition of prolyl 4-hydroxylase at 100 ug/mL
[7] = target: Prolyl 4-hydroxylase subunit alpha-1 (Rattus norvegicus) (UniProt P54001); experiment: as §1; conditions: concentration not given here; how it was run: as §2

T1 sequence (P54001 whole entry): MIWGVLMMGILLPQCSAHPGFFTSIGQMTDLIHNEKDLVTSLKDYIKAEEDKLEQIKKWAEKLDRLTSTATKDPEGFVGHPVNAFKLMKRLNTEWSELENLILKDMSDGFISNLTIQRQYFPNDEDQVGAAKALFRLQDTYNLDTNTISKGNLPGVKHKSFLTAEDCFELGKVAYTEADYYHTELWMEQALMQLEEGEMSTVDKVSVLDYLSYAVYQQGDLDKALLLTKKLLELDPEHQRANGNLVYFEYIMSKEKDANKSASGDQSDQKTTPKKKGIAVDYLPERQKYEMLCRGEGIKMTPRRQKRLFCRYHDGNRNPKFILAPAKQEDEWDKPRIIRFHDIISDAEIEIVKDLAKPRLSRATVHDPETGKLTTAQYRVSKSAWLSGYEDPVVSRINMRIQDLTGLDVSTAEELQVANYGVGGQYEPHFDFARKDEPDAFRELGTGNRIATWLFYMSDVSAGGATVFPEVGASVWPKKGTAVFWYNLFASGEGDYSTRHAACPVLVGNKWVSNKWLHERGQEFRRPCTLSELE
Sequence of Prolyl 4-hydroxylase subunit alpha-1 (Rattus norvegicus) (P54001 whole entry): as above

Structure (SMILES)	IC50 [2]	inhibition [3]	further results
CSCCC(NC(=O)C(=O)O)C(=O)O (stereo not drawn)	–	–	inhibition [1]: 9%
O=C(O)c1ccc(C(=O)O)nc1 [PYRIDINE-2,5-DICARBOXYLIC ACID]	5.18 µM	–	Ki [4]: 0.8 µM
O=C(CNC(=O)C(=O)O)NS(=O)(=O)c1ccccc1	–	34%	–
C[C@@H](NC(=O)C(=O)O)C(=O)O	–	–	IC50 [5]: 621 µM
O=C(O)C(=O)Nc1ccc(C(=O)O)cc1	–	–	inhibition [6]: 9%
O=C(O)C(=O)NC(Cc1ccccc1)C(=O)O (stereo not drawn)	–	18%	–
CS(=O)(=O)NC(=O)CNC(=O)C(=O)O	414 µM	–	–
CCOc1ccc(NC(=O)CNC(=O)C(=O)O)cc1	–	16%	–
O=C(O)CCNC(=O)C(=O)O	–	–	inhibition [7]: 24%

Second part, led by results:

IC50 [2]	inhibition [3]	Structure (SMILES)	further results
2.89 µM	–	O=C(O)CNC(=O)C(=O)O [N-OXALYLGLYCINE]	Ki [2]: 0.54 µM
–	10%	O=C(O)C(=O)N1CCCC1C(=O)O (stereo not drawn)	–
–	26%	CC(C)(NC(=O)C(=O)O)C(=O)O	–
–	16%	CC(C)CC(NC(=O)C(=O)O)C(=O)O (stereo not drawn)	–
–	10%	CN(CC(=O)O)C(=O)C(=O)O	–
90.7 µM	–	CC(NC(=O)C(=O)O)C(=O)O (stereo not drawn)	–
38.2 µM	–	C[C@H](NC(=O)C(=O)O)C(=O)O	–
